ChEMBL document CHEMBL3352770, “Click chemistry inspired synthesis and bioevaluation of novel triazolyl derivatives of osthol as potent cytotoxic agents” (Eur J Med Chem, 2014)

Tests used:
[1] = tested on: A-431; assay: Cytotoxicity against human A431 cells after 24 hrs by MTT assay; format: functional, cell-based; conditions: A-431, 24 h
Procedure, shortened: (§1)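 Cells kept in DMEM with 10% foetal calf serum, penicillin and streptomycin, at 37 °C under 5% CO2. For assays serum lowered to 3%. Cells treated with test material at 0.04–60 µM for 24 h, then MTT (250 µg/mL) for 3 h. Formazan OD read at 570 nm. IC50 by non-linear regression, mean of triplicates. BEZ-235 as positive control.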

[2] = Cytotoxicity against human HCT116 cells after 24 hrs by MTT assay; format: functional, cell-based; conditions: HCT-116, 24 h; procedure, shortened: as §1
[3] = tested on: A549; assay: Cytotoxicity against human A549 cells after 24 hrs by MTT assay; format: functional, cell-based; conditions: A549, 24 h; procedure, shortened: as §1
[4] = Cytotoxicity against human NCI-H322 cells after 24 hrs by MTT assay; format: functional, cell-based; conditions: NCI-H322, 24 h; procedure, shortened: as §1
[5] = tested on: T47D; assay: Cytotoxicity against human T47D cells after 24 hrs by MTT assay; format: functional, cell-based; procedure, shortened: as §1
[6] = tested on: COLO 205; assay: Cytotoxicity against human COLO205 cells after 24 hrs by MTT assay; format: functional, cell-based; conditions: COLO 205, 24 h; procedure, shortened: as §1
[7] = Cytotoxicity against human PC3 cells after 24 hrs by MTT assay; format: functional, cell-based; conditions: PC-3, 24 h; procedure, shortened: as §1
[8] = tested on: COLO 205; assay: Induction of mitochondrial membrane potential loss in human COLO205 cells at 1 uM after 48 hrs by Rh-123 staining based flow cytometry (reference value: 12.4%); format: functional
[9] = tested on: COLO 205; assay: Induction of apoptosis in human COLO205 cells assessed as accumulation at subG1 phase at 1 uM after 48 hrs by propidium iodide staining based flow cytometry (reference value: 12%); format: functional
[10] = tested on: COLO 205; assay: Induction of cell cycle arrest in human COLO205 cells assessed as accumulation at G2 phase at 1 uM after 48 hrs by propidium iodide staining based flow cytometry (reference value: 13.2%); format: functional
[11] = tested on: COLO 205; assay: Induction of cell cycle arrest in human COLO205 cells assessed as accumulation at G1 phase at 1 uM after 48 hrs by propidium iodide staining based flow cytometry (reference value: 45.7%); format: functional
[12] = tested on: COLO 205; assay: Induction of cell cycle arrest in human COLO205 cells assessed as accumulation at S phase at 1 uM after 48 hrs by propidium iodide staining based flow cytometry (reference value: 13.8%); format: functional

| SMILES | IC50 [1] | IC50 [2] | IC50 [3] | IC50 [4] | IC50 [5] | IC50 [6] | IC50 [7] | Activity [8] | Activity [9] | Activity [10] | Activity [11] | Activity [12] |
| --- | --- | --- | --- | --- | --- | --- | --- | --- | --- | --- | --- | --- |
| COc1ccc(/C=C\C(=O)O)c(OCc2cn(-c3ccccc3I)nn2)c1CC=C(C)C | 32.7 µM | 23.1 µM | 2.2 µM | 42.3 µM | – | – | – | – | – | – | – | – |
| COc1ccc(/C=C\C(=O)O)c(OCc2cn(-c3ccccc3C#N)nn2)c1CC=C(C)C | 10.3 µM | 38.3 µM | 38.6 µM | 14.4 µM | 8.8 µM | 3.2 µM | – | – | – | – | – | – |
| COc1ccc(/C=C\C(=O)O)c(OCc2cn(P(=O)(Oc3ccccc3)Oc3ccccc3)nn2)c1CC=C(C)C | 43.3 µM | 35.5 µM | – | – | 30.6 µM | – | 36.2 µM | – | – | – | – | – |
| COc1ccc(/C=C\C(=O)O)c(OCc2cn(-c3ccc(C#N)cc3)nn2)c1CC=C(C)C | 23 µM | 21 µM | 42.2 µM | 18.6 µM | 10.2 µM | 32 µM | – | – | – | – | – | – |
| COc1ccccc1-n1cc(COc2c(/C=C\C(=O)O)ccc(OC)c2CC=C(C)C)nn1 | 32.6 µM | 32.2 µM | 43 µM | 41.5 µM | – | 12.2 µM | – | – | – | – | – | – |
| CC[C@@]1(O)C(=O)OCc2c1cc1n(c2=O)Cc2cc3ccccc3nc2-1 [CAMPTOTHECIN] | – | – | – | – | – | – | – | 30.8% | 69.4% | 2.2% | 11% | 4.9% |
| COc1ccc(/C=C\C(=O)O)c(OCc2cn(-c3ccccc3C(=O)N3CCC(O)C3)nn2)c1CC=C(C)C (configuration not stated) | 31.5 µM | 32 µM | – | – | 13.4 µM | 25.4 µM | 36.2 µM | – | – | – | – | – |
| COc1ccc(/C=C\C(=O)O)c(OCc2cn(-c3nc4ccccc4s3)nn2)c1CC=C(C)C | 20.8 µM | 16.4 µM | 42.1 µM | 23 µM | 17.2 µM | 20.2 µM | – | – | – | – | – | – |
| COc1ccc(/C=C\C(=O)O)c(OCc2cn(-c3ccc(NC(=O)c4ccccc4)cc3)nn2)c1CC=C(C)C | 21.2 µM | 16.4 µM | 42.7 µM | 17.2 µM | 23.3 µM | 20.3 µM | – | – | – | – | – | – |
| COc1ccc(/C=C\C(=O)O)c(OCc2cn(-c3ccc4c(c3)OCO4)nn2)c1CC=C(C)C | 23.1 µM | 20.4 µM | 19.4 µM | 22.7 µM | 13.2 µM | – | 32 µM | – | – | – | – | – |
| COc1ccc2ccc(=O)oc2c1CC=C(C)C [OSTHOLE] | 23.2 µM | 30.2 µM | 46.2 µM | 30.9 µM | 42.4 µM | > 60 µM | 24.8 µM | – | – | – | – | – |
| COc1ccc(/C=C\C(=O)O)c(OCc2cn(-c3ccccc3)nn2)c1CC=C(C)C | 21.2 µM | 26 µM | 40.5 µM | 29.2 µM | 34.1 µM | 32.3 µM | 35 µM | – | – | – | – | – |
